Assay results as given in ChEMBL document CHEMBL4689842, “EUbOPEN Chemogenomics Library wave 1” (2021).

System: U2OS
Test: Multiplex assay against U2OS
Format: toxicity, cell-based
Details: human
Procedure, shortened: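 Cells were classed with CellPathfinder machine-learning gating, first as Hoechst high-intensity objects or normal cells, then (normal cells) as healthy, pyknosed or fragmented nuclei, and finally (pyknosed cells) as mitotic or apoptotic. Staining of live cells at seeding used Hoechst33342, BioTracker Green Microtubule Cytoskeleton Dye, MitoTracker Red and Annexin V Alexa Fluor 680, with imaging on a CQ1 microscope at 37°C and 5% CO2 after compound addition. Tubulin, mitochondrial-mass and membrane-permeability phenotypes are per cents of healthy-nucleus cells.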

[1] = 12 h, 1 µM, compound concentration 1 uM, replicate 1
[2] = 12 h, 1 µM, compound concentration 1 uM, replicate 2
[3] = 12 h, 10 µM, compound concentration 10 uM, replicate 1
[4] = 12 h, 10 µM, compound concentration 10 uM, replicate 2
[5] = 24 h, 1 µM, compound concentration 1 uM, replicate 1
[6] = 24 h, 1 µM, compound concentration 1 uM, replicate 2
[7] = 24 h, 10 µM, compound concentration 10 uM, replicate 1
[8] = 24 h, 10 µM, compound concentration 10 uM, replicate 2
[9] = 48 h, 1 µM, compound concentration 1 uM, replicate 1
[10] = 48 h, 1 µM, compound concentration 1 uM, replicate 2
[11] = 48 h, 10 µM, compound concentration 10 uM, replicate 1
[12] = 48 h, 10 µM, compound concentration 10 uM, replicate 2

CC(C)c1noc(N2CCC(COc3ccc(-c4ccc(S(C)(=O)=O)cc4)nc3)CC2)n1 [GSK-1292263]
Population Apoptotic (%) [1]: 58% | Population Fragmented Nuclei (%) [1]: 25% | Population Healthy Nuclei (%) [1]: 64% | Population Hoechst High Intensity Objects (%) [1]: 17% | Population Membrane Permeable-Phenotype (%) [1]: 5% | Population Mitochondria Different-Phenotype (%) [1]: 10% | Population Mitotic Cells (%) [1]: 41% | Population Normal (%) [1]: 82% | Population Pyknosed Nuclei (%) [1]: 10% | Population Tubulin-Different-Phenotype (%) [1]: 10% | Total Cell Count [1]: 304 | Population Apoptotic (%) [2]: 50% | Population Fragmented Nuclei (%) [2]: 12% | Population Healthy Nuclei (%) [2]: 85% | Population Hoechst High Intensity Objects (%) [2]: 2% | Population Membrane Permeable-Phenotype (%) [2]: 3% | Population Mitochondria Different-Phenotype (%) [2]: 4% | Population Mitotic Cells (%) [2]: 50% | Population Normal (%) [2]: 97% | Population Pyknosed Nuclei (%) [2]: 2% | Population Tubulin-Different-Phenotype (%) [2]: 9% | Total Cell Count [2]: 89 | Population Apoptotic (%) [3]: 54% | Population Fragmented Nuclei (%) [3]: 16% | Population Healthy Nuclei (%) [3]: 67% | Population Hoechst High Intensity Objects (%) [3]: 7% | Population Membrane Permeable-Phenotype (%) [3]: 12% | Population Mitochondria Different-Phenotype (%) [3]: 18% | Population Mitotic Cells (%) [3]: 45% | Population Normal (%) [3]: 92% | Population Pyknosed Nuclei (%) [3]: 15% | Population Tubulin-Different-Phenotype (%) [3]: 33% | Total Cell Count [3]: 141 | Population Apoptotic (%) [4]: 42% | Population Fragmented Nuclei (%) [4]: 5% | Population Healthy Nuclei (%) [4]: 83% | Population Hoechst High Intensity Objects (%) [4]: 5% | Population Membrane Permeable-Phenotype (%) [4]: 3% | Population Mitochondria Different-Phenotype (%) [4]: 10% | Population Mitotic Cells (%) [4]: 57% | Population Normal (%) [4]: 94% | Population Pyknosed Nuclei (%) [4]: 10% | Population Tubulin-Different-Phenotype (%) [4]: 15% | Total Cell Count [4]: 76 | Population Apoptotic (%) [5]: 50% | Population Fragmented Nuclei (%) [5]: 17% | Population Healthy Nuclei (%) [5]: 73% | Population Hoechst High Intensity Objects (%) [5]: 15% | Population Membrane Permeable-Phenotype (%) [5]: 5% | Population Mitochondria Different-Phenotype (%) [5]: 11% | Population Mitotic Cells (%) [5]: 50% | Population Normal (%) [5]: 84% | Population Pyknosed Nuclei (%) [5]: 8% | Population Tubulin-Different-Phenotype (%) [5]: 5% | Total Cell Count [5]: 334 | Population Apoptotic (%) [6]: 0% | Population Fragmented Nuclei (%) [6]: 14% | Population Healthy Nuclei (%) [6]: 83% | Population Hoechst High Intensity Objects (%) [6]: 2% | Population Membrane Permeable-Phenotype (%) [6]: 2% | Population Mitochondria Different-Phenotype (%) [6]: 10% | Population Mitotic Cells (%) [6]: 100% | Population Normal (%) [6]: 97% | Population Pyknosed Nuclei (%) [6]: 2% | Population Tubulin-Different-Phenotype (%) [6]: 13% | Total Cell Count [6]: 103 | Population Apoptotic (%) [7]: 40% | Population Fragmented Nuclei (%) [7]: 20% | Population Healthy Nuclei (%) [7]: 67% | Population Hoechst High Intensity Objects (%) [7]: 7% | Population Membrane Permeable-Phenotype (%) [7]: 9% | Population Mitochondria Different-Phenotype (%) [7]: 14% | Population Mitotic Cells (%) [7]: 60% | Population Normal (%) [7]: 92% | Population Pyknosed Nuclei (%) [7]: 12% | Population Tubulin-Different-Phenotype (%) [7]: 14% | Total Cell Count [7]: 168 | Population Apoptotic (%) [8]: 36% | Population Fragmented Nuclei (%) [8]: 7% | Population Healthy Nuclei (%) [8]: 79% | Population Hoechst High Intensity Objects (%) [8]: 4% | Population Membrane Permeable-Phenotype (%) [8]: 7% | Population Mitochondria Different-Phenotype (%) [8]: 12% | Population Mitotic Cells (%) [8]: 63% | Population Normal (%) [8]: 95% | Population Pyknosed Nuclei (%) [8]: 13% | Population Tubulin-Different-Phenotype (%) [8]: 7% | Total Cell Count [8]: 91 | Population Apoptotic (%) [9]: 42% | Population Healthy Nuclei (%) [9]: 79% | Population Hoechst High Intensity Objects (%) [9]: 9% | Population Membrane Permeable-Phenotype (%) [9]: 2% | Population Mitochondria Different-Phenotype (%) [9]: 12% | Population Mitotic Cells (%) [9]: 57% | Population Normal (%) [9]: 90% | Population Pyknosed Nuclei (%) [9]: 9% | Population Tubulin-Different-Phenotype (%) [9]: 8% | Total Cell Count [9]: 406 | Population Apoptotic (%) [10]: 25% | Population Fragmented Nuclei (%) [10]: 11% | Population Healthy Nuclei (%) [10]: 85% | Population Hoechst High Intensity Objects (%) [10]: 0% | Population Membrane Permeable-Phenotype (%) [10]: 4% | Population Mitochondria Different-Phenotype (%) [10]: 13% | Population Mitotic Cells (%) [10]: 75% | Population Normal (%) [10]: 100% | Population Pyknosed Nuclei (%) [10]: 3% | Population Tubulin-Different-Phenotype (%) [10]: 12% | Total Cell Count [10]: 136 | Population Apoptotic (%) [11]: 60% | Population Fragmented Nuclei (%) [11]: 14% | Population Healthy Nuclei (%) [11]: 76% | Population Hoechst High Intensity Objects (%) [11]: 8% | Population Mitotic Cells (%) [11]: 40% | Population Normal (%) [11]: 91% | Population Pyknosed Nuclei (%) [11]: 9% | Population Tubulin-Different-Phenotype (%) [11]: 9% | Total Cell Count [11]: 231 | Population Apoptotic (%) [12]: 23% | Population Fragmented Nuclei (%) [12]: 5% | Population Healthy Nuclei (%) [12]: 80% | Population Hoechst High Intensity Objects (%) [12]: 2% | Population Membrane Permeable-Phenotype (%) [12]: 6% | Population Mitochondria Different-Phenotype (%) [12]: 13% | Population Mitotic Cells (%) [12]: 76% | Population Normal (%) [12]: 97% | Population Pyknosed Nuclei (%) [12]: 14% | Population Tubulin-Different-Phenotype (%) [12]: 7% | Total Cell Count [12]: 130

Cc1ccc(C)c(Oc2ccncc2C(=O)N2CCN(C3CC3)c3ccccc32)c1
Population Apoptotic (%) [1]: 53% | Population Fragmented Nuclei (%) [1]: 10% | Population Healthy Nuclei (%) [1]: 77% | Population Hoechst High Intensity Objects (%) [1]: 7% | Population Normal (%) [1]: 92% | Total Cell Count [1]: 135 | Population Apoptotic (%) [2]: 66% | Population Healthy Nuclei (%) [2]: 75% | Population Hoechst High Intensity Objects (%) [2]: 10% | Population Normal (%) [2]: 89% | Total Cell Count [2]: 73 | Population Apoptotic (%) [3]: 48% | Population Fragmented Nuclei (%) [3]: 15% | Population Healthy Nuclei (%) [3]: 61% | Population Hoechst High Intensity Objects (%) [3]: 6% | Population Mitotic Cells (%) [3]: 51% | Population Normal (%) [3]: 93% | Total Cell Count [3]: 132 | Population Apoptotic (%) [4]: 33% | Population Fragmented Nuclei (%) [4]: 6% | Population Healthy Nuclei (%) [4]: 72% | Population Hoechst High Intensity Objects (%) [4]: 3% | Population Normal (%) [4]: 96% | Total Cell Count [4]: 59 | Population Apoptotic (%) [5]: 47% | Population Fragmented Nuclei (%) [5]: 8% | Population Healthy Nuclei (%) [5]: 76% | Population Hoechst High Intensity Objects (%) [5]: 3% | Population Mitotic Cells (%) [5]: 52% | Population Normal (%) [5]: 96% | Total Cell Count [5]: 137 | Population Apoptotic (%) [6]: 42% | Population Fragmented Nuclei (%) [6]: 27% | Population Healthy Nuclei (%) [6]: 60% | Population Hoechst High Intensity Objects (%) [6]: 6% | Population Normal (%) [6]: 93% | Total Cell Count [6]: 71 | Population Apoptotic (%) [7]: 51% | Population Healthy Nuclei (%) [7]: 50% | Population Hoechst High Intensity Objects (%) [7]: 10% | Population Mitotic Cells (%) [7]: 48% | Population Normal (%) [7]: 89% | Total Cell Count [7]: 152 | Population Apoptotic (%) [8]: 53% | Population Healthy Nuclei (%) [8]: 66% | Population Hoechst High Intensity Objects (%) [8]: 7% | Population Normal (%) [8]: 92% | Total Cell Count [8]: 65 | Population Apoptotic (%) [9]: 46% | Population Fragmented Nuclei (%) [9]: 4% | Population Healthy Nuclei (%) [9]: 82% | Population Hoechst High Intensity Objects (%) [9]: 3% | Population Mitotic Cells (%) [9]: 53% | Population Normal (%) [9]: 96% | Total Cell Count [9]: 139 | Population Apoptotic (%) [10]: 36% | Population Fragmented Nuclei (%) [10]: 6% | Population Healthy Nuclei (%) [10]: 79% | Population Hoechst High Intensity Objects (%) [10]: 4% | Population Mitotic Cells (%) [10]: 63% | Population Normal (%) [10]: 95% | Total Cell Count [10]: 69 | Population Apoptotic (%) [11]: 61% | Population Fragmented Nuclei (%) [11]: 14% | Population Healthy Nuclei (%) [11]: 42% | Population Hoechst High Intensity Objects (%) [11]: 9% | Population Mitotic Cells (%) [11]: 38% | Population Normal (%) [11]: 90% | Total Cell Count [11]: 213 | Population Apoptotic (%) [12]: 33% | Population Fragmented Nuclei (%) [12]: 22% | Population Healthy Nuclei (%) [12]: 55% | Population Hoechst High Intensity Objects (%) [12]: 1% | Population Normal (%) [12]: 98% | Total Cell Count [12]: 83
